Test results from the RNAGym collection of RNA variant scans (doi:10.1038/s41586-018-0170-7).

B1: tRNA (parent)
chain: GUUCCGUUGGCGUAAUGGUAACGCGUCUCCCUCCUAAGGAGAAGACUGCGGGUUCGAGUCCCGUACGGAACG

Variants of: B1
Assay: yeast fitness, log relative to wild type (ln ratio); higher = fitter; tRNA-Arg(CCU), competitive growth, 37 C, 1 M NaCl
Outline: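 A combinatorial tRNA-Arg(CCU) variant library was carried on a HIS3 centromeric plasmid in BY4742 lacking the chromosomal gene, from two independent transformations. Pools grew 4 generations in SC-HIS at 30 °C, then ~6.5 generations (~26.5 h) in SC-HIS 1M NaCl at 37 °C, with three outputs per input. Variants were counted by 125 bp paired-end Illumina sequencing. Fitness is ln of each genotype's generations (OD-scaled log2 output/input frequency, inverse-variance weighted across replicates) over the wild-type's.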

Variant | yeast fitness (ln)
GUUCCGUUGGCGUAAUGGUAACGCGUCUCCCUCCUAAGGAGAAGACUGCGGGUUCGAGUCCCGUAUGGGAUG | -0.166
GUUCCGUUGGCGUAAUGGUAACGCGUCUCCCUCCUAAGGAGAAGACUGCGGGUUCGAGUCCCGUAAGGGAUG | -0.108
GUUCCGUUGGCGUAAUGGUAACGCGUCUCCCUCCUAAGGAGAAGACUGCGGGUUCGAGUCCCGUAAGGGGUG | -0.0757
GUUCCGUUGGCGUAAUGGUAACGCGUCUCCCUCCUAAGGAGAAGACUGCGGGUUCGAGUCCCGUAUGGGUUG | -0.339
GUUCCGUUGGCGUAAUGGUAACGCGUCUCCCUCCUAAGGAGAAGACUGCGGGUUCGAGUCCCGUAUGGGGCG | -0.0718
GUUCCGUUGGCGUAAUGGUAACGCGUCUCCCUCCUAAGGAGAAGACUGCGGGUUCGAGUCCCGUAUGGGUCG | -0.0858
GUUCCGUUGGCGUAAUGGUAACGCGUCUCCCUCCUAAGGAGAAGACUGCGGGUUCGAGUCCCGUAUGGAACG | -0.017
GUUCCGUUGGCGUAAUGGUAACGCGUCUCCCUCCUAAGGAGAAGACUGCGGGUUCGAGUCCCGUAUGGAGUG | -0.0554
GUUCCGUUGGCGUAAUGGUAACGCGUCUCCCUCCUAAGGAGAAGACUGCGGGUUCGAGUCCCGUACGGGACG | -0.00462
GUUCCGUUGGCGUAAUGGUAACGCGUCUCCCUCCUAAGGAGAAGACUGCGGGUUCGAGUCCCGUACGGGAUG | -0.0165
GUUCCGUUGGCGUAAUGGUAACGCGUCUCCCUCCUAAGGAGAAGACUGCGGGUUCGAGUCCCGUACGGAUUG | -0.0899
GUUCCGUUGGCGUAAUGGUAACGCGUCUCCCUCCUAAGGAGAAGACUGCGGGUUCGAGUCCCGUAAGGGGCG | -0.0347
GUUCCGUUGGCGUAAUGGUAACGCGUCUCCCUCCUAAGGAGAAGACUGCGGGUUCGAGUCCCGUAAGGGUCG | -0.0115
GUUCCGUUGGCGUAAUGGUAACGCGUCUCCCUCCUAAGGAGAAGACUGCGGGUUCGAGUCCCGUAAGGAUUG | -0.0544
GUUCCGUUGGCGUAAUGGUAACGCGUCUCCCUCCUAAGGAGAAGACUGCGGGUUCGAGUCCCGUACGGGGCG | -0.0138
GUUCCGUUGGCGUAAUGGUAACGCGUCUCCCUCCUAAGGAGAAGACUGCGGGUUCGAGUCCCGUACGGGUCG | -0.0431
GUUCCGUUGGCGUAAUGGUAACGCGUCUCCCUCCUAAGGAGAAGACUGCGGGUUCGAGUCCCGUAAGGAAUG | -0.0269

Variant | yeast fitness (ln)
GUUCCGUUGGCGUAAUGGUAACGCGUCUCCCUCCUAAGGAGAAGACUGCGGGUUCGAGUCCCGUAUGGGGUG | -0.106
GUUCCGUUGGCGUAAUGGUAACGCGUCUCCCUCCUAAGGAGAAGACUGCGGGUUCGAGUCCCGUACGGGGUG | -0.222
GUUCCGUUGGCGUAAUGGUAACGCGUCUCCCUCCUAAGGAGAAGACUGCGGGUUCGAGUCCCGUAAGGAGCG | -0.0114
GUUCCGUUGGCGUAAUGGUAACGCGUCUCCCUCCUAAGGAGAAGACUGCGGGUUCGAGUCCCGUAAGGAUCG | -0.00405
GUUCCGUUGGCGUAAUGGUAACGCGUCUCCCUCCUAAGGAGAAGACUGCGGGUUCGAGUCCCGUAUGGGACG | -0.168
GUUCCGUUGGCGUAAUGGUAACGCGUCUCCCUCCUAAGGAGAAGACUGCGGGUUCGAGUCCCGUAUGGAGCG | -0.0949
GUUCCGUUGGCGUAAUGGUAACGCGUCUCCCUCCUAAGGAGAAGACUGCGGGUUCGAGUCCCGUAUGGAUCG | -0.0848
GUUCCGUUGGCGUAAUGGUAACGCGUCUCCCUCCUAAGGAGAAGACUGCGGGUUCGAGUCCCGUACGGAUCG | 0.00232
GUUCCGUUGGCGUAAUGGUAACGCGUCUCCCUCCUAAGGAGAAGACUGCGGGUUCGAGUCCCGUACGGAGCG | -0.00424
GUUCCGUUGGCGUAAUGGUAACGCGUCUCCCUCCUAAGGAGAAGACUGCGGGUUCGAGUCCCGUACGGAGUG | -0.0739
GUUCCGUUGGCGUAAUGGUAACGCGUCUCCCUCCUAAGGAGAAGACUGCGGGUUCGAGUCCCGUACGGAAUG | -0.00399
GUUCCGUUGGCGUAAUGGUAACGCGUCUCCCUCCUAAGGAGAAGACUGCGGGUUCGAGUCCCGUAAGGGUUG | -0.32
GUUCCGUUGGCGUAAUGGUAACGCGUCUCCCUCCUAAGGAGAAGACUGCGGGUUCGAGUCCCGUAAGGAGUG | -0.0666
GUUCCGUUGGCGUAAUGGUAACGCGUCUCCCUCCUAAGGAGAAGACUGCGGGUUCGAGUCCCGUACGGGUUG | -0.162
GUUCCGUUGGCGUAAUGGUAACGCGUCUCCCUCCUAAGGAGAAGACUGCGGGUUCGAGUCCCGUAUGGAAUG | -0.173
GUUCCGUUGGCGUAAUGGUAACGCGUCUCCCUCCUAAGGAGAAGACUGCGGGUUCGAGUCCCGUAUGGAUUG | -0.135
